Key:
Type in all cases: functional
Mus musculus [1] = experiment: Antitumor activity was determined for survival range of mice against P-388 leukemia in mice at a dose of 40 mg/kg
Method in brief: (§1)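 Male B6D2F1J mice implanted ip with 10⁶ P-388 cells on day 0; test agents given ip on days 1–4 (qd × 4) in sterile saline, or in 10% Tween 80 for the lipophilic thioether. Groups of 5 treated mice, with 10–17 untreated controls per experiment. Mice weighed on days 1 and 7 to give the 7-day weight change in g and %. Survival recorded in days as median and range.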

Mus musculus [2] = experiment: Antitumor activity was determined for 7-day average percent weight change against P-388 leukemia in mice at a dose of 160 mg/kg
Method in brief: (§2)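 Male B6D2F1J mice given 10⁶ P-388 cells ip on day 0, then treated ip once daily on days 1-4 (qd × 4), 5 mice per dose group. Compounds dosed in sterile saline, except one lipophilic thioether given in 10% Tween 80. Mice weighed on days 1 and 7; mean weight per mouse on day 1 and 7-day weight change reported in g and as percent.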

Mus musculus [3] = experiment: Antitumor activity was determined for median survival of mice against P-388 leukemia in mice at a dose of 640 mg/kg; method in brief: as §1
Mus musculus [4] = experiment: Antitumor activity was determined for 7-day average percent weight change against P-388 leukemia in mice at a dose of 80 mg/kg; method in brief: as §2
L1210 = experiment: Evaluated for cytotoxicity against L1210 mouse leukemia cells; settings: read-out: ID50 (the source's name)
Method in brief: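 L1210 murine leukemia cells in Eagle's minimal essential medium with 15% fetal calf serum, streptomycin (100 μg/mL), penicillin (100 units/mL) and 0.05 mM 2-mercaptoethanol. Cells counted by Coulter counter after 48 h exposure. ID50 is the 50% growth-inhibitory dose. Triplicate assays, standard deviation ±10%.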

Mus musculus [5] = experiment: Antitumor activity was determined for average weight on day 1 against P-388 leukemia in mice at a dose of 80 mg/kg
Method in brief: (§3)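 Male B6D2F1J mice, groups of 5, inoculated ip with 10⁶ P-388 cells on day 0. Drug given ip on days 1-4 (qd × 4) in sterile saline, or in 10% Tween 80 for the poorly water-soluble thioether. Average weight per mouse recorded on day 1, with reweighing on day 7 for percent weight change. Untreated control groups had 10-17 animals per experiment.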

Mus musculus [6] = experiment: Antitumor activity was determined for average weight on day 1 against P-388 leukemia in mice at a dose of 160 mg/kg; method in brief: as §2
Mus musculus [7] = experiment: Antitumor activity was determined for average weight on day 1 against P-388 leukemia in mice at a dose of 40 mg/kg; method in brief: as §3
Mus musculus [8] = experiment: Antitumor activity was determined for survival range of mice against P-388 leukemia in mice at a dose of 640 mg/kg; method in brief: as §1
Mus musculus [9] = experiment: Antitumor activity was determined for 7-day average percent weight change against P-388 leukemia in mice at a dose of 40 mg/kg; method in brief: as §2
Mus musculus [10] = experiment: Antitumor activity was determined for average 7-day weight change against P-388 leukemia in mice at a dose of 160 mg/kg; method in brief: as §2
Mus musculus [11] = experiment: Antitumor activity was determined for average 7-day weight change against P-388 leukemia in mice at a dose of 40 mg/kg; method in brief: as §2
Mus musculus [12] = experiment: Percent increase in life span against P-388 leukemia in mice was determined at a dose of 80 mg/kg; settings: P388
Method in brief: (§4)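 Male B6D2F1J mice, 5 per dose group, received 10⁶ P-388 cells ip on day 0. Dosing was ip qd × 4 on days 1-4 in sterile saline, or 10% Tween 80 for the butyl thioether. Median survival times of treated (T) and untreated control (C, 10-17 mice) groups were compared: %ILS = [(T/C) − 1]100. Weights taken on days 1 and 7.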

Mus musculus [13] = experiment: Antitumor activity was determined for median survival of mice against P-388 leukemia in mice at a dose of 160 mg/kg; method in brief: as §1
Mus musculus [14] = experiment: Percent increase in life span against P-388 leukemia in mice was determined at a dose of 160 mg/kg; settings: P388; method in brief: as §4
Mus musculus [15] = experiment: Antitumor activity was determined for 7-day average percent weight change against P-388 leukemia in mice at a dose of 640 mg/kg; method in brief: as §2
Mus musculus [16] = experiment: Antitumor activity was determined for median survival of mice against P-388 leukemia in mice at a dose of 320 mg/kg; method in brief: as §1
Mus musculus [17] = experiment: Antitumor activity was determined for average weight on day 1 against P-388 leukemia in mice at a dose of 640 mg/kg; method in brief: as §3
Mus musculus [18] = experiment: Antitumor activity was determined for average 7-day weight change against P-388 leukemia in mice at a dose of 80 mg/kg; method in brief: as §2
Mus musculus [19] = experiment: Antitumor activity was determined for survival range of mice against P-388 leukemia in mice at a dose of 80 mg/kg
Method in brief: (§5)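 Male B6D2F1J mice, 5 per dose group, implanted ip with 10⁶ P-388 leukemia cells on day 0. Drug given ip daily on days 1-4 (qd × 4) in sterile saline, or in 10% Tween 80 for the butyl thioether. Survival range recorded in days. Untreated control groups had 10-17 animals per experiment. Mice weighed on days 1 and 7.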

Mus musculus [20] = experiment: Antitumor activity was determined for 7-day average percent weight change against P-388 leukemia in mice at a dose of 320 mg/kg; method in brief: as §2
Mus musculus [21] = experiment: Percent increase in life span against P-388 leukemia in mice was determined at a dose of 640 mg/kg; settings: P388; method in brief: as §4
Mus musculus [22] = experiment: Antitumor activity was determined for median survival of mice against P-388 leukemia in mice at a dose of 40 mg/kg; method in brief: as §1
Mus musculus [23] = experiment: Antitumor activity was determined for survival range of mice against P-388 leukemia in mice at a dose of 320 mg/kg; method in brief: as §1
Mus musculus [24] = experiment: Percent increase in life span against P-388 leukemia in mice was determined at a dose of 40 mg/kg; settings: P388; method in brief: as §4
Mus musculus [25] = experiment: Antitumor activity was determined for median survival of mice against P-388 leukemia in mice at a dose of 80 mg/kg; method in brief: as §1
Mus musculus [26] = experiment: Antitumor activity was determined for average weight on day 1 against P-388 leukemia in mice at a dose of 320 mg/kg; method in brief: as §3
Mus musculus [27] = experiment: Percent increase in life span against P-388 leukemia in mice was determined at a dose of 320 mg/kg; settings: P388; method in brief: as §4
Mus musculus [28] = experiment: Antitumor activity was determined for survival range of mice against P-388 leukemia in mice at a dose of 160 mg/kg; method in brief: as §1
Mus musculus [29] = experiment: Percent increase in life span against P-388 leukemia in mice was determined at a dose of 2 mg/kg; settings: P388; method in brief: as §4
Mus musculus [30] = experiment: Percent increase in life span against P-388 leukemia in mice was determined at a dose of 4 mg/kg; settings: P388; method in brief: as §4
Mus musculus [31] = experiment: Antitumor activity was determined for survival range of mice against P-388 leukemia in mice at a dose of 8 mg/kg; method in brief: as §5
Mus musculus [32] = experiment: Antitumor activity was determined for average 7-day weight change against P-388 leukemia in mice at a dose of 8 mg/kg; method in brief: as §2
Mus musculus [33] = experiment: Antitumor activity was determined for 7-day average percent weight change against P-388 leukemia in mice at a dose of 4 mg/kg; method in brief: as §2
Mus musculus [34] = experiment: Antitumor activity was determined for 7-day average percent weight change against P-388 leukemia in mice at a dose of 2 mg/kg; method in brief: as §2
Mus musculus [35] = experiment: Antitumor activity was determined for average weight on day 1 against P-388 leukemia in mice at a dose of 2 mg/kg; method in brief: as §3
Mus musculus [36] = experiment: Antitumor activity was determined for average 7-day weight change against P-388 leukemia in mice at a dose of 4 mg/kg; method in brief: as §2
Mus musculus [37] = experiment: Antitumor activity was determined for 7-day average percent weight change against P-388 leukemia in mice at a dose of 8 mg/kg; method in brief: as §2
Mus musculus [38] = experiment: Antitumor activity was determined for median survival of mice against P-388 leukemia in mice at a dose of 2 mg/kg; method in brief: as §1
Mus musculus [39] = experiment: Antitumor activity was determined for survival range of mice against P-388 leukemia in mice at a dose of 4 mg/kg; method in brief: as §1
Mus musculus [40] = experiment: Antitumor activity was determined for survival range of mice against P-388 leukemia in mice at a dose of 2 mg/kg; method in brief: as §1
Mus musculus [41] = experiment: Antitumor activity was determined for average weight on day 1 against P-388 leukemia in mice at a dose of 8 mg/kg; method in brief: as §3
Mus musculus [42] = experiment: Antitumor activity was determined for average weight on day 1 against P-388 leukemia in mice at a dose of 4 mg/kg; method in brief: as §3
Mus musculus [43] = experiment: Antitumor activity was determined for average 7-day weight change against P-388 leukemia in mice at a dose of 2 mg/kg; method in brief: as §2
Mus musculus [44] = experiment: Antitumor activity was determined for median survival of mice against P-388 leukemia in mice at a dose of 8 mg/kg; method in brief: as §1
Mus musculus [45] = experiment: Percent increase in life span against P-388 leukemia in mice was determined at a dose of 8 mg/kg; settings: P388; method in brief: as §4
Mus musculus [46] = experiment: Antitumor activity was determined for median survival of mice against P-388 leukemia in mice at a dose of 4 mg/kg; method in brief: as §1
Mus musculus [47] = experiment: Antitumor activity was determined for average 7-day weight change against P-388 leukemia in mice at a dose of 320 mg/kg; method in brief: as §2
Mus musculus [48] = experiment: Antitumor activity was determined for average 7-day weight change against P-388 leukemia in mice at a dose of 640 mg/kg; method in brief: as §2

Structure (SMILES) | Weight change (Mus musculus [2]) | Survival median (Mus musculus [3]) | Weight change (Mus musculus [4]) | IC50 (L1210) | Average weight (Mus musculus [5]) | Average weight (Mus musculus [6]) | Survival range (Mus musculus [8]) | Average weight (Mus musculus [10]) | ILS at 80 mg/kg (Mus musculus [12]) | Survival median (Mus musculus [13]) | ILS at 160 mg/kg (Mus musculus [14]) | Weight change (Mus musculus [15]) | Survival median (Mus musculus [16]) | Average weight (Mus musculus [17]) | Average weight (Mus musculus [18]) | Survival range (Mus musculus [19]) | Weight change (Mus musculus [20]) | ILS at 640 mg/kg (Mus musculus [21]) | Survival range (Mus musculus [23]) | Survival median (Mus musculus [25]) | also measured
O=c1[nH]c(=O)n(C2OC[C@@H](O)[C@H]2O)cc1F (stereo partly drawn) | 8% | 21 | 11% | 130 µM | 24.2 g mouse-1 | 24.2 g mouse-1 | 17 | 1.6 g mouse-1 | 16% | 15 | 25% | -9% | 17 | 25.6 g mouse-1 | 2.6 g mouse-1 | 11 | 1% | 75% | 16 | 14 | Survival range (Mus musculus [1]): 12; Average weight (Mus musculus [7]): 25.2 g mouse-1; Weight change (Mus musculus [9]): 12%; Average weight (Mus musculus [11]): 3 g mouse-1; Survival median (Mus musculus [22]): 12; ILS at 40 mg/kg (Mus musculus [24]): 0%; Average weight (Mus musculus [26]): 25.8 g mouse-1; ILS at 320 mg/kg (Mus musculus [27]): 41%; Survival range (Mus musculus [28]): 14
O=c1[nH]c(=O)n([C@@H]2O[C@H](CO)[C@@H](O)[C@H]2O)cc1F [5-FLUOROURIDINE] |  |  |  | 0.0024 µM |  |  |  |  |  |  |  |  |  |  |  |  |  |  |  |  | ILS at 2 mg/kg (Mus musculus [29]): 66%; ILS at 4 mg/kg (Mus musculus [30]): 75%; Survival range (Mus musculus [31]): 21; Average weight (Mus musculus [32]): -6 g mouse-1; Weight change (Mus musculus [33]): -12%; Weight change (Mus musculus [34]): 5%; Average weight (Mus musculus [35]): 26 g mouse-1; Average weight (Mus musculus [36]): -3.2 g mouse-1; Weight change (Mus musculus [37]): -23%; Survival median (Mus musculus [38]): 20; Survival range (Mus musculus [39]): 18; Survival range (Mus musculus [40]): 18; Average weight (Mus musculus [41]): 25.8 g mouse-1; Average weight (Mus musculus [42]): 26.4 g mouse-1; Average weight (Mus musculus [43]): 1.2 g mouse-1; Survival median (Mus musculus [44]): 23; ILS at 8 mg/kg (Mus musculus [45]): 91%; Survival median (Mus musculus [46]): 21
C[C@H]1O[C@@H](n2cc(F)c(=O)[nH]c2=O)[C@H](O)[C@@H]1O [DOXIFLURIDINE] | 2% | 17 | 7% | 140 µM | 28.6 g mouse-1 | 26.8 g mouse-1 | 9 | 0.4 g mouse-1 | 18% | 15 | 36% | -21% | 17 | 27 g mouse-1 | 2.2 g mouse-1 | 11 | -5% | 54% | 15 | 13 | Average weight (Mus musculus [47]): -1.4 g mouse-1; Average weight (Mus musculus [48]): -5.6 g mouse-1; Average weight (Mus musculus [26]): 26.2 g mouse-1; ILS at 320 mg/kg (Mus musculus [27]): 54%; Survival range (Mus musculus [28]): 14
